Assay results collected from several papers.
Protocols differ between the studies behind these lines.
Target: Homeodomain-interacting protein kinase 3 (HIPK3, Homo sapiens, UniProt Q9H422)

| Structure (SMILES) | assay | conditions | endpoint | value |
| --- | --- | --- | --- | --- |
| CCCS(=O)(=O)Nc1ccc(F)c(C(=O)c2c[nH]c3ncc(-c4ccc(Cl)cc4)cc23)c1F | enzyme activity, inhibitor | 1 µM | inhibition | < 10% |
| Cc1ccc(Nc2nccc(N(C)c3ccc4c(C)n(C)nc4c3)n2)cc1S(N)(=O)=O | enzyme activity, inhibitor | 0.3 µM | inhibition | 24% |
| O=C(NC[C@@H]1[C@H]2CN(C(=O)OCc3cc(C(F)(F)F)cc(C(F)(F)F)c3)C[C@@H]12)c1ccc2[nH]nnc2c1 | cell-free assay, competition with immobilised ligand | 1 µM | remaining binding | 89% |
| FC(F)(F)Oc1cccc(-c2cnc3ccc(-c4ccncc4)nn23)c1 | enzyme activity, inhibitor, radiometric | 5 µM | activity vs control | 35% |
| O=C(Nc1cnn(-c2csc(C(=O)NC3COC3)c2)c1)Nc1c(F)cccc1Cl | enzyme activity, inhibitor | 5 µM | remaining activity | 98.8% |
| O=C(Nc1cccnn1)N1CC(C/C=C/c2cncc(Oc3ccc(C(F)(F)F)cn3)n2)C1 | cell-free assay, competition with immobilised ligand | 1 µM | remaining binding | 74% |
| O=C(O)c1ccc2c(c1)nc(Nc1ccc(Cl)cc1)c1ncncc12 | enzyme activity, inhibitor, radiometric | 1 µM | remaining activity | 7% |
| COc1cc(/C=C/C(=O)CC(=O)/C=C/c2ccc(O)c(OC)c2)ccc1O | enzyme activity, inhibitor | 1 µM | activity vs control | 88% |
| COc1cc2ncnc(Nc3ccc(Oc4ccccc4)c(C)c3C)c2cc1OC | enzyme activity, inhibitor | 1 µM | inhibition | 1% |
| Cc1cc(NC(=O)c2cccc3cc(-c4cccc5[nH]nc(N)c45)ccc23)ccc1F | enzyme activity, inhibitor | 0.1 µM | activity vs control | 92% |
| O=C(O)c1ccc2c(c1)nc(NCCc1ccccc1)c1ncncc12 | enzyme activity, inhibitor, radiometric | 1 µM | remaining activity | 16% |
| CO[C@H]1CC[C@H](CNc2ccc(S(=O)(=O)NC(=O)c3ccc(N4CCN(CC5=C(c6ccc(Cl)cc6)CC(C)(C)CC5)CC4)cc3Oc3cnc4[nH]ccc4c3)cc2[N+](=O)[O-])CC1 | cell-free assay, competition with immobilised ligand | 1 µM | remaining binding | 100% |
| CCOc1cc(-c2nncn2C)ccc1Nc1ncc2cc(C)nc(NCC(C)(C)C)c2n1 | enzyme activity, inhibitor, FRET | 1 µM | inhibition | < 15% |
| CC/C(=N\NC(=O)NCc1cccc(O)c1)c1ccc(O)c(C)c1O | enzyme activity, inhibitor | 0.1 µM | inhibition | 2.5% |
| O=C(O)c1ccc2c(c1)nc(Nc1ccccc1)c1ncncc12 | enzyme activity, inhibitor, radiometric | 1 µM | remaining activity | 13% |
| C#Cc1cccc(Nc2ncnc3cc(OCCOC)c(OCCOC)cc23)c1 | cell-free assay | 0.5 µM | remaining signal | 102% |
| N#Cc1cccc(Nc2nc3cc(C(=O)O)ccc3c3cnccc23)c1 | enzyme activity, inhibitor, radiometric | 1 µM | remaining activity | 13% |
| O=C1NC(=O)c2cc(Nc3ccc(F)cc3)c(Nc3ccc(F)cc3)cc21 | cell-free assay | 0.5 µM | remaining signal | 95.3% |
| Cc1nc(Cc2cccc(C(F)(F)F)c2)sc1-c1ccc(C(N)=O)nc1 | cell-free assay, competition with immobilised ligand | 1 µM | remaining binding | 100% |
| CNC(=O)c1cc(Oc2ccc(NC(=O)Nc3ccc(Cl)c(C(F)(F)F)c3)cc2)ccn1 | cell-free assay | 0.5 µM | remaining signal | 85.7% |
| N#Cc1ccc(Nc2ccc3[nH]c(=O)[nH]c3c2)c(Cl)c1 | cell-free assay, competition with immobilised ligand | 1 µM | remaining binding | 94% |
| O=C(O)c1ccc2c(c1)nc(NCc1ccccc1)c1ccncc12 | enzyme activity, inhibitor, radiometric | 1 µM | remaining activity | 68% |
| CC(C)CC(=O)N1CCc2nc(-c3ccc(Br)cc3)nc(N(C)Cc3ccccc3)c2C1 | cell-free assay, competition with immobilised ligand | 0.1 µM | remaining binding | 100% |
| O=C(O)c1ccc2c(c1)nc(Nc1ccccc1Cl)c1ncncc12 | enzyme activity, inhibitor, radiometric | 1 µM | remaining activity | 17% |
| COc1cc(-c2cc(-c3ccc(N4CCNCC4)cc3)cnc2C)cc(OC)c1OC | enzyme activity, inhibitor | 1 µM | inhibition | 2% |
| CCN(CC)CCNC(=O)c1c(C)[nH]c(/C=C2\C(=O)Nc3ccc(F)cc32)c1C | enzyme activity, inhibitor | 0.3 µM | inhibition | 21% |
| COc1cccc(CCNc2nc3cc(C(=O)O)ccc3c3cnccc23)c1 | enzyme activity, inhibitor, radiometric | 1 µM | remaining activity | 21% |
| CN([C@@H]1CCc2c(CC(=O)O)c3ccccc3n2C1)S(=O)(=O)c1ccc(F)cc1 | cell-free assay, competition with immobilised ligand | 1 µM | remaining binding | 71% |
| O=C(O)c1ccc2c(c1)nc(Nc1ccc(Cl)cc1)c1ccncc12 | enzyme activity, inhibitor, radiometric | 1 µM | remaining activity | 9% |
| Cc1noc([C@H]2C[C@@H](c3ccc(C(F)(F)F)cc3)CN(C(=O)N3CCS(=O)(=O)C3)C2)n1 | cell-free assay, competition with immobilised ligand | 1 µM | remaining binding | 96% |
